Publication PMC7486978 (Molecular pharmaceutics, 2019)
Bridge positions count the residues as written; N and C are the ends. Peptide text beside a SMILES is read from it. * marks the point of attachment. NOTA(2S-Bn(4-NHCS)) = O=C(O)CN1CCN(CC(=O)O)C[C@H](Cc2ccc(NC(=S)*)cc2)N(CC(=O)O)CC1

Tests used:
[1] = system: MCF-7 xenograft mice; assay: in vivo; type: in vivo, BALB/c nude mice; settings: for tumor uptake (biodistribution): no blocking, mean ± SD
[2] = in vivo; type: in vivo, BALB/c nude mice; settings: female, BALB/c nude, mouse, in vivo, total radioactivity
[3] = system: MX-1 xenograft mice; assay: Post-imaging biodistribution; type: in vivo, BALB/c nude mice; settings: 1 h p.i., mean ± SD, n = 4
In short: (§1)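 Female BALB/c nude mice were injected s.c. in the right shoulder with 1.0 × 10⁷ cells (MDA-MB-231/MDA-MB-468 grown in L-15 without CO₂; MX-1 in high-glucose DMEM, 10% FBS, 5% CO₂). They were used at tumor size 0.8–1.0 cm and given ⁶⁸Ga-labelled test compound (6.5–9 MBq, 125 μL) by tail vein. PET/CT under 2.0% isoflurane ran at 30 min. Mice were euthanized at 1 h; tissues weighed, γ-counted, decay-corrected %ID/g, mean ± SD.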

[4] = system: MCF-7 tumor xenograft; assay: Small-animal PET/CT imaging, ROI tumor uptake; type: in vivo, BALB/c nude mice; settings: MCF-7 xenograft, 30 min p.i., n = 4
[5] = system: MDA-MB-468 xenograft mice; assay: Post-imaging biodistribution; type: in vivo, BALB/c nude mice; settings: 1 h p.i., mean ± SD, n = 4
In short: as §1

[6] = system: MCF-7 cells; assay: In vitro cell uptake and blocking study; type: cell-based, human; settings: 100 times excess (100 pmol) nonradioactive RGD, NGR, RGD+NGR or NGR-RGD 15 min in advance; 2 h at 37 °C
[7] = system: MDA-MB-231 tumor xenograft; assay: Small-animal PET/CT imaging, ROI tumor uptake; type: in vivo, BALB/c nude mice; settings: MDA-MB-231 xenograft, 30 min p.i., 6.5–9 MBq; n = 4
[8] = system: MDA-MB-231 xenograft mice; assay: Post-imaging biodistribution; type: in vivo, BALB/c nude mice; settings: 1 h p.i., mean ± SD, n = 4
In short: as §1

[9] = In vitro stability in PBS; type: physicochemical; settings: PBS pH 7.4, 37 °C, 2 h, 14.8 MBq; analytical radio-HPLC
In short: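 ⁶⁸Ga-labelled test compound was prepared by heating precursor with [⁶⁸Ga]GaCl₃ in sodium acetate buffer (final pH about 4.0) at 90 °C for 5 min and used unpurified. Tracer (14.8 MBq) was held in PBS pH 7.4 at 37 °C for 2 h.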

[10] = system: MX-1 tumor xenograft; assay: Small-animal PET/CT imaging, ROI tumor uptake; type: in vivo, BALB/c nude mice; settings: MX-1 xenograft, 30 min p.i., 6.5–9 MBq; n = 4
[11] = system: MDA-MB-468 tumor xenograft; assay: Small-animal PET/CT imaging, ROI tumor uptake; type: in vivo, BALB/c nude mice; settings: MDA-MB-468 xenograft, 30 min p.i., 6.5–9 MBq; n = 4
[12] = MCF-7 xenograft mice, 1 h p.i., n = 4

| Molecule | tumor uptake (biodistribution) [1, 12] | tissue uptake at 1 h [2] | tumor uptake (biodistribution) [3] | tumor uptake (PET ROI), blocked by NGR ([4]; coinjected unlabeled NGR 20 mg/kg) | tumor uptake (PET ROI), blocked by NGR-RGD ([4]; coinjected unlabeled NGR-RGD 20 mg/kg) | tumor uptake (PET ROI), blocked by RGD ([4]; coinjected unlabeled RGD 20 mg/kg) | tumor uptake (PET ROI), blocked by RGD+NGR ([4]; coinjected unlabeled RGD+NGR 20 mg/kg) | tumor uptake (PET ROI) ([4]; comparison of tumor types (Figure 5B)) | tumor uptake (biodistribution) [5] | tumor uptake (biodistribution), blocked with NGR-RGD ([1]; MCF-7 xenograft mice, 1 h p.i., coinjection of excess unlabeled NGR-RGD, n = 4) | tumor uptake (biodistribution), blocked with NGR ([1]; MCF-7 xenograft mice, 1 h p.i., coinjection of excess unlabeled NGR, n = 4) | tumor uptake (biodistribution), blocked with RGD+NGR ([1]; MCF-7 xenograft mice, 1 h p.i., coinjection of excess unlabeled RGD+NGR, n = 4) | tumor uptake (biodistribution), blocked with RGD ([1]; MCF-7 xenograft mice, 1 h p.i., coinjection of excess unlabeled RGD, n = 4) | accumulation in the kidneys (biodistribution) ([1]; mouse, in vivo, 1 h) | uptake by MCF-7 cells when pretreated with excess of blocking agents [6] | tumor uptake (PET ROI) [7] | tumor uptake (biodistribution) [8] | proportion of the intact tracer [9] | tumor uptake (PET ROI) [10] | tumor uptake (PET ROI) [11] |
| --- | --- | --- | --- | --- | --- | --- | --- | --- | --- | --- | --- | --- | --- | --- | --- | --- | --- | --- | --- | --- |
| N=C(N)NCCC[C@@H]1NC(=O)CNC(=O)[C@H](CC(N)=O)NC(=O)[C@H](CCCCNC(=S)Nc2ccc(C[C@H]3CN(CC(=O)O)CCN(CC(=O)O)CCN3CC(=O)O)cc2)NC(=O)CC[C@@H](C(N)=O)NC1=O [^68Ga-NGR, metal not drawn, reference compound] (K(NOTA(2S-Bn(4-NHCS)))NGRE-NH2; lactam N-5; C-terminus assumed) | 0.14 ± 0.04 %ID/g | 0.87 ± 0.04 %ID/g | – | – | – | – | – | – | – | – | – | – | – | – | – | – | – | – | – | – |
| c(RGDyK)-PEG4-NOTA-click-PEG4-c(CNGRC) (bicyclic or more) [^68Ga-NGR-RGD] | 1.02 ± 0.16 %ID/g | – | 0.20 ± 0.03 %ID/g | 0.80 ± 0.03 %ID/g | 0.28 ± 0.06 %ID/g | 0.37 ± 0.05 % ID/g | 0.31 ± 0.03 %ID/g | 1.03 ± 0.08 %ID/g | 0.28 ± 0.04 %ID/g | 0.16 ± 0.04 %ID/g | 0.67 ± 0.02 %ID/g | 0.20 ± 0.07 %ID/g | 0.17 ± 0.04 %ID/g | 2.52 ± 0.30 %ID/g | decreased significantly | 1.04 ± 0.06 %ID/g | 0.53 ± 0.05 %ID/g | exceeded 95% | 0.41 ± 0.08 %ID/g | 0.76 ± 0.10 %ID/g |
